Activity calls are given as the source filed them. No cut-off for these calls is given here.
Assays:
[1] = Total clearance in Sprague-Dawley rat at 0.1 mg/kg, iv by HPLC-MS analysis; format: ADME, organism-based; conditions: in vivo
Summary of the method: (§1)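 Male rats (330−380 g, 9−10 weeks old), jugular-vein cannulated 1 day before dosing, n = 3. Dosed iv in DMA/PEG400 (20%/80%, v/v) or po in 1% CMC/0.5% Tween-80. Blood (100 μL) drawn at 0, 2 min, 5 min (iv only), 15 and 30 min, and 1, 2, 4, 6, 8 and 24 h. Plasma measured by LC-MS/MS; parameters from noncompartmental analysis.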

[2] = Volume of distribution at steady state in Sprague-Dawley rat at 0.1 mg/kg, iv by HPLC-MS analysis; format: ADME, organism-based; conditions: in vivo, read-out: Vdss
Summary of the method: (§2)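 Male rats (330−380 g, 9−10 weeks old), quarantined 1 week, jugular-vein cannula implanted 1 day before dosing; n = 3. Single iv dose in DMA/PEG400 (20%/80%, v/v). Blood (100 μL) was drawn via cannula at 0, 2, 5, 15, 30 min and 1, 2, 4, 6, 8, 24 h and kept on ice. Plasma was analysed by HPLC−MS/MS. Vss came from noncompartmental analysis.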

[3] = Tmax in Sprague-Dawley rat at 1 mg/kg, po by HPLC-MS analysis; format: ADME, organism-based; conditions: in vivo; summary of the method: as §1
[4] = AUC (0 to infinity) in Sprague-Dawley rat at 0.1 mg/kg, iv by HPLC-MS analysis; format: ADME, organism-based; set-up: dose 0.1 mg/kg, time infinity, route intravenous; conditions: in vivo; summary of the method: as §1
[5] = AUC (0 to infinity) in Sprague-Dawley rat at 1 mg/kg, po by HPLC-MS analysis; format: ADME, organism-based; set-up: dose 1 mg/kg, route oral, time infinity; conditions: in vivo; summary of the method: as §1
[6] = Oral bioavailability in Sprague-Dawley rat at 1 mg/kg by HPLC-MS analysis; format: ADME, organism-based; conditions: in vivo; summary of the method: as §1
ASPC1 [7] = assay: Antitumor activity against human Aspc-1 cells xenografted in Balb/cAnN.Cg-Foxn1nu/CrlNarl mouse assessed as tumor growth inhibition at 50 mg/kg, ip once daily administered for 5 days followed by 2 days without dosing for 43 days relative to control; format: functional; conditions: read-out: TGI
Summary of the method: (§3)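 Male nude mice (7−8 weeks, 18−22 g) received 4.5 × 10^6 AsPC-1 cells sc in the right flank, in HBSS mixed 1:1 with Matrigel. Mice were randomized once mean tumor reached ~100 mm3 (day 1). Dosing was ip once daily, 5 days on/2 days off, with 2% DMSO/PBS as vehicle. Tumors were measured twice weekly, V = ab²/2. %TGI = [1 − ((Tt − T0)/(Ct − C0))] × 100 from median volumes; Student's t test.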

Mus musculus [8] = assay: Toxicity in BALB/CAnN.Cg-Foxn1nu/CrlNarl mouse xenografted with human Aspc-1 cells assessed as overt toxicity at 25 to 50 mg/kg, ip once daily administered for 5 days followed by 2 days without dosing for 43 days; format: organism-based, BALB/C; conditions: in vivo
[9] = molecular target: T1, Glutaminase liver isoform, mitochondrial (Homo sapiens) (UniProt Q9UI32); assay: Inhibition of human GLS2 in GLS1 deficient human Aspc-1 cells assessed as decrease in cellular glutamate production after 4 hrs by amplex red glutamic acid assay
T1 sequence (whole entry): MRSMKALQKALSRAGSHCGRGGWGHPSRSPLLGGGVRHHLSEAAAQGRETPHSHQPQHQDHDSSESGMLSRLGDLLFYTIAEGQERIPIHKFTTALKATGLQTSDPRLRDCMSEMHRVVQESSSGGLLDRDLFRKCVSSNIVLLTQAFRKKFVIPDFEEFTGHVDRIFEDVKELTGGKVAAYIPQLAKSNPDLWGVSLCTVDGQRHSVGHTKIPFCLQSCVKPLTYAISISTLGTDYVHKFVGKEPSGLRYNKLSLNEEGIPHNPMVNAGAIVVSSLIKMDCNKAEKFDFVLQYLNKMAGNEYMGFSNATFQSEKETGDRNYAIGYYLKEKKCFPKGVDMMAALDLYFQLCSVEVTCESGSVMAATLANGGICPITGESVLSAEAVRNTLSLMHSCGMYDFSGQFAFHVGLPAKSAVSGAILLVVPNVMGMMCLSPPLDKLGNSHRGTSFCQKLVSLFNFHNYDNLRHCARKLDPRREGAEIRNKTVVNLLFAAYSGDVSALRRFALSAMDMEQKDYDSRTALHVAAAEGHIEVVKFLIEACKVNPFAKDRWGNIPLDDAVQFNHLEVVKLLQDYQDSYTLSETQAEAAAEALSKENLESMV
Summary of the method: (§4)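 GLS-knockout AsPC-1 cells made with GLS-KO ZFN mRNA, single-cell cloned, and grown in glutamine-free RPMI 1640 with 10% FBS. Cells seeded at 30 000/well and grown 24 h at 37 °C. Treated 4 h with 1% DMSO vehicle or 3.13−100 μM inhibitor, washed with PBS, and lysed in NP-40 buffer (4 °C, 20 min). Lysate glutamate measured by Amplex Red. Three independent experiments in duplicate.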

[10] = molecular target: T1, Glutaminase liver isoform, mitochondrial (Homo sapiens); assay: Inhibition of human GLS2 in GLS1 deficient human Aspc-1 cells assessed as decrease in cellular glutamate production at 3.13 to 100 uM after 4 hrs by amplex red glutamic acid assay; summary of the method: as §4
[11] = Terminal half life in Sprague-Dawley rat at 2 mg/kg, iv by HPLC-MS analysis; format: ADME, organism-based; conditions: in vivo, read-out: beta t1/2 (converted); summary of the method: as §1
[12] = Total clearance in Sprague-Dawley rat at 2 mg/kg, iv by HPLC-MS analysis; format: ADME, organism-based; conditions: in vivo
Summary of the method: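 Male rats (330−380 g, 9−10 weeks old), jugular-vein cannulated 1 day before dosing, n = 3. Dosed iv in DMA/PEG400 (20%/80%, v/v) or po in 1% CMC/0.5% Tween-80. Plasma measured by LC-MS/MS; parameters from noncompartmental analysis.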

[13] = Volume of distribution at steady state in Sprague-Dawley rat at 2 mg/kg, iv by HPLC-MS analysis; format: ADME, organism-based; conditions: in vivo, read-out: Vdss; summary of the method: as §2
[14] = AUC (0 to infinity) in Sprague-Dawley rat at 2 mg/kg, iv by HPLC-MS analysis; format: ADME, organism-based; set-up: dose 2 mg/kg, route intravenous, time infinity; conditions: in vivo; summary of the method: as §1
ASPC1 [15] = assay: Antitumor activity against human Aspc-1 cells xenografted in Balb/cAnN.Cg-Foxn1nu/CrlNarl mouse assessed as tumor growth inhibition at 25 mg/kg, ip once daily administered for 5 days followed by 2 days without dosing for 68 days relative to control; format: functional; conditions: read-out: TGI; summary of the method: as §3
Mus musculus [16] = assay: Toxicity in BALB/CAnN.Cg-Foxn1nu/CrlNarl mouse xenografted with human Aspc-1 cells assessed as loss in body weight at 25 to50 mg/kg, ip once daily administered for 5 days followed by 2 days without dosing for 68 days relative to control; format: organism-based, BALB/C; conditions: in vivo, 1632 h
Mus musculus [17] = assay: Toxicity in BALB/CAnN.Cg-Foxn1nu/CrlNarl mouse xenografted with human Aspc-1 cells assessed as overt toxicity at 25 to 50 mg/kg, ip once daily administered for 5 days followed by 2 days without dosing for 68 days; format: organism-based, BALB/C; conditions: in vivo
HCC1806 = assay: Synergistic cytotoxicity against human HCC1806 cells assessed as reduction in cell viability at ED50 in presence of BPTES by MTS assay; format: functional
Summary of the method: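 HCC1806 breast carcinoma cells seeded at 3000 cells/well and co-treated with the inhibitor and BPTES; viability read by MTS. […] Three independent experiments.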

[18] = molecular target: Glutaminase 1/2 (Homo sapiens) (UniProt O94925+Q9UI32); conditions: 3.13 to 100 uM
Chain of Glutaminase 1/2 (Homo sapiens) (O94925 whole entry, looked up, one chain of several): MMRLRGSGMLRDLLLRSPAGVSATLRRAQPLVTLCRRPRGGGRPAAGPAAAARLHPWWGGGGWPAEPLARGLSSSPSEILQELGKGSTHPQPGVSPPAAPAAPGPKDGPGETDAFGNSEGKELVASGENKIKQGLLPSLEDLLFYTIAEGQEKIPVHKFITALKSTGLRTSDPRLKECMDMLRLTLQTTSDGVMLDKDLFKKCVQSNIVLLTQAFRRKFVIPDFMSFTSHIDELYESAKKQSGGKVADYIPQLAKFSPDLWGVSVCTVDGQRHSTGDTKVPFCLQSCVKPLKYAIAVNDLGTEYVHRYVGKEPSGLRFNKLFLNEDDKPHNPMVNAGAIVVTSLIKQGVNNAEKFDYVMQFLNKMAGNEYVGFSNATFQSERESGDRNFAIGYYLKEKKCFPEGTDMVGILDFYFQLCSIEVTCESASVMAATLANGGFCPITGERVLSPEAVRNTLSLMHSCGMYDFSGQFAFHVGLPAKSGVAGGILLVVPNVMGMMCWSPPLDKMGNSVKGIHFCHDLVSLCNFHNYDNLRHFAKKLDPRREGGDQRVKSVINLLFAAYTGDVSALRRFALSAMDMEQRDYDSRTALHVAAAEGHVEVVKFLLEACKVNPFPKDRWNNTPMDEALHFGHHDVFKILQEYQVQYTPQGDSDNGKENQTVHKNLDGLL

`Cc1cc(/C=C2\SC(=O)NC2=O)c(C)n1-c1ccc(-c2ccc(/C=C3\SC(=O)NC3=O)cc2)cc1` gave a clearance [1] of 0.4 mL/min/kg, a Vd [2] of 0.4 L/kg and a Tmax [3] of 4 h. It also gave an AUC(0-inf) [4] of 3410 ng·h/mL, an AUC(0-inf) [5] of 222 ng·h/mL and a bioavailability [6] of 1%. The inhibition in vivo at 50 mg/kg (ASPC1 [7]) was 64% and the Activity (Mus musculus [8]) was “Non-Toxic”.
With `O=C1NC(=O)/C(=C/c2ccc(-c3ccc(-n4c(-c5cccs5)cc(/C=C5\SC(=O)NC5=O)c4-c4cccs4)cc3)cc2)S1` the inhibition [9] was “Dose-dependent effect”, the inhibition [10] was “Active” and the half-life [11] was 5 h. The clearance [12] was 0.9 mL/min/kg, the Vd [13] was 0.1 L/kg and the AUC(0-inf) [14] was 43600 ng·h/mL. For the same compound, the inhibition in vivo at 25 mg/kg (ASPC1 [15]) was 2.3%, the Activity (Mus musculus [16]) was > 10% and the Activity (Mus musculus [17]) was “Non-Toxic”. The CI (HCC1806) was 0.13 - 0.14 and the inhibition [18] was “Active”.

— ChEMBL document CHEMBL4011632, “Design, Synthesis, and Evaluation of Thiazolidine-2,4-dione Derivatives as a Novel Class of Glutaminase Inhibitors” (J Med Chem, 2017)
